In ChEMBL document CHEMBL1137196, “Non-peptide oxytocin agonists” (Bioorg Med Chem Lett, 2004):
pEC50: −log10 of the molar value.

Experiments:
[1] = biological target: Oxytocin receptor (Homo sapiens) (UniProt P30559); assay: Agonist activity against Oxytocin receptor relative to oxytocin at 3 uM
Vasopressin V2 receptor = Vasopressin V2 receptor (Homo sapiens, UniProt P30518); assay: Effective concentration for human Vasopressin V2 receptor
In short: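 293 cells in phenol red-free DMEM with penicillin and 10% foetal calf serum were dual-transfected with V2 receptor and CRE-luciferase constructs, then grown 24 h at 37°C/5% CO2 before and after plating. Compounds came from 10 mM DMSO stocks (0.1% DMSO final). Luciferase was measured after 5 h at 37°C. EC50 from a 4-parameter logistic fit; mean ± SD (n≥3), or mean ± range where n=2.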

Oxytocin receptor = biological target: T1, Oxytocin receptor (Homo sapiens, UniProt P30559); assay: Effective concentration for human Oxytocin receptor
T1 sequence (P30559 whole entry): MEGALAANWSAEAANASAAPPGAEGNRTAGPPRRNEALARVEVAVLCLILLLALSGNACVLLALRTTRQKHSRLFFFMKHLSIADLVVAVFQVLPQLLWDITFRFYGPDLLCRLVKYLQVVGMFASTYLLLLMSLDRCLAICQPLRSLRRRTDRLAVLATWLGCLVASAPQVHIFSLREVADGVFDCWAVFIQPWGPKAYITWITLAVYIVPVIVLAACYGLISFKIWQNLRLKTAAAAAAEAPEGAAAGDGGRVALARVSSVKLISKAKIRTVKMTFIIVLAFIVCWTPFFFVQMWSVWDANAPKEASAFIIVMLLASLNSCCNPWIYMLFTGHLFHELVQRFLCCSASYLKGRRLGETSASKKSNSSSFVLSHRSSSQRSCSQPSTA
In short: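 CHO cells kept in phenol red-free DMEM with penicillin and 10% foetal calf serum, dual-transfected with human OT receptor and NFAT-luciferase constructs, then grown 24 h at 37°C/5% CO2 before and after plating. Compounds were diluted from 10 mM DMSO stocks (0.1% DMSO final). Luciferase was read after 5 h at 37°C. EC50 came from a 4-parameter logistic fit; mean ± SD (n≥3), or mean ± range where n=2.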

Sequence of Vasopressin V2 receptor (P30518 whole entry): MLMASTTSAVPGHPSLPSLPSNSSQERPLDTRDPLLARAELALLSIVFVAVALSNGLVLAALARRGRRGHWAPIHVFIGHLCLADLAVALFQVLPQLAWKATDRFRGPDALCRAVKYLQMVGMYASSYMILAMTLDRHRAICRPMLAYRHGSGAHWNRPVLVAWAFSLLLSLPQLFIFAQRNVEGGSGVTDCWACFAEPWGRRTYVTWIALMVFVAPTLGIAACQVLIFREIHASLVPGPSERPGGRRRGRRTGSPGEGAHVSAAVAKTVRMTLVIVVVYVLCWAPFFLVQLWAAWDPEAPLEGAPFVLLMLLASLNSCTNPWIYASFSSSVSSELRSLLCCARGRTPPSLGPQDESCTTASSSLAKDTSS

Row | Relativity [1] [%] | pEC50 (Vasopressin V2 receptor) | pEC50 (Oxytocin receptor) | SMILES
1 | 33 | – | – | Cc1cc(C(=O)N2CCCCc3ccccc32)ccc1CNC(=O)NCC(=O)N(C)C
2 | – | 6.24 | 5.82 | CO[C@@H]1C[C@@H](C(=O)NCCc2ccccn2)N(C(=O)NCc2ccc(C(=O)N3CCCCc4sccc43)cc2Cl)C1
3 | – | 5.96 | 5.64 | CO[C@@H]1C[C@@H](C(=O)N2CCC(N3CCCC3)CC2)N(C(=O)NCc2ccc(C(=O)N3CCCCc4sccc43)cc2Cl)C1
4 | – | 5.74 | 6.09 | CN1CCCN(C(=S)[C@@H]2CCCN2C(=O)NCc2ccc(C(=O)N3CCCCc4sccc43)cc2Cl)CC1
5 | < 10 | – | – | Cc1ccn(-c2ccc(C(=O)N3Cc4cccn4Cc4ccccc43)c(Cl)c2)n1
6 | – | 6.64 | 6.37 | CO[C@@H]1C[C@@H](C(=S)N2CCCN(C)CC2)N(C(=O)NCc2ccc(C(=O)N3CCCCc4sccc43)cc2Cl)C1
7 | – | 6.07 | 7.48 | Cc1cc(C(=O)N2Cc3cnn(C)c3Nc3ccccc32)ccc1CNC(=O)N1CCC[C@H]1C(=S)N1CCCN(C)CC1
8 | – | 5.89 | 5.55 | CO[C@@H]1C[C@@H](C(=O)N2CCCN(C)CC2)N(C(=O)NCc2ccc(C(=O)N3CCCCc4sccc43)cc2Cl)C1
9 | – | 6.05 | 6.19 | Cc1cc(C(=O)N2CCCCc3sccc32)ccc1CNC(=O)N1CCC[C@H]1C(=S)N1CCCN(C)CC1
10 | < 10 | – | – | CC(C)NC(=O)C[C@H]1CCCN(C(=O)c2ccc(N3CCCC3)cc2Cl)c2ccccc21
11 | – | 5.92 | 5.66 | CO[C@@H]1C[C@@H](C(=O)N2CCC(N3CCCCC3)CC2)N(C(=O)NCc2ccc(C(=O)N3CCCCc4sccc43)cc2Cl)C1
12 | – | 6.70 | 6.33 | CO[C@@H]1C[C@@H](C(=S)NCCc2ccccn2)N(C(=O)NCc2ccc(C(=O)N3CCCCc4sccc43)cc2Cl)C1
13 | – | 7.00 | 6.32 | CO[C@@H]1C[C@@H](C(=S)N2CCC(N3CCCC3)CC2)N(C(=O)NCc2ccc(C(=O)N3CCCCc4sccc43)cc2Cl)C1
14 | – | 5.74 | < 5.00 | CO[C@@H]1C[C@@H](C(=O)NCCN(C)C)N(C(=O)NCc2ccc(C(=O)N3CCCCc4sccc43)cc2Cl)C1
